According to ChEMBL document CHEMBL4765357, “Development of small-molecule inhibitors of fatty acyl-AMP and fatty acyl-CoA ligases in Mycobacterium tuberculosis” (Eur J Med Chem, 2020):
Values after ≈ are worked out from the molar mass of the structure shown.

What follows are compounds tested on Mycobacterium tuberculosis (assay: Antimycobacterial activity against isoniazid/rifampicin/ethambutol/pyrazinamide/streptomycin/kanamycin/para-aminosalicylic acid/prothionamide multidrug-resistant Mycobacterium tuberculosis assessed as inhibition of bacterial growth under 7H9 medium condition after 7 to 14 days in presence of tylo-xapol by broth microdilution method). Details: time 7-14 day.
Format: functional
Outline: (§1)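 Clinical MDR/XDR Mtb strains tested by broth microdilution in GAST or 7H9 with tyloxapol (0.05%), BSA fraction V (5 g/L) and NaCl (0.8 g/L) plus a carbon source. Compounds were dosed from DMSO stocks against DMSO vehicle controls. Inoculum was 10⁴-10⁵ cells per assay, with growth monitored at days 7 and 14. MIC is the concentration causing >99% inhibition.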

Row | SMILES | MIC
1 | CCCCCCCCCOCC(=O)NS(=O)(=O)OC[C@H]1O[C@@H](n2cnc3c(N)ncnc32)[C@H](O)[C@@H]1O | 12.5 µM
2 | [N-]=[N+]=NCCCCCCCCCCCC(=O)NS(=O)(=O)OC[C@H]1O[C@@H](n2cnc3c(N)ncnc32)[C@H](O)[C@@H]1O | 6.25 µM
3 | NNC(=O)c1ccncc1 [ISONIAZID] | 2 µM

These compounds were tested on Mycobacterium tuberculosis (assay: Antimycobacterial activity against isoniazid/rifampicin/ethambutol/kanamycin/ofloxacin multidrug-resistant Mycobacterium tuberculosis assessed as inhibition of bacterial growth under GAST medium condition after 7 to 14 days by broth microdilution method). Details: time 7-14 day.
Format: functional
Outline: as §1

Row | SMILES | MIC
4 | CCCCCCCCCOCC(=O)NS(=O)(=O)OC[C@H]1O[C@@H](n2cnc3c(N)ncnc32)[C@H](O)[C@@H]1O | 0.39 µM (≈ 0.207 µg/mL)
5 | [N-]=[N+]=NCCCCCCCCCCCC(=O)NS(=O)(=O)OC[C@H]1O[C@@H](n2cnc3c(N)ncnc32)[C@H](O)[C@@H]1O | 3.13 µM (≈ 1.78 µg/mL)
6 | NNC(=O)c1ccncc1 [ISONIAZID] | 4 µM (≈ 0.549 µg/mL)

What follows are compounds tested on Mycobacterium tuberculosis (assay: Antimycobacterial activity against isoniazid/rifampicin/ethambutol/streptomycin/ofloxacin/para-aminosalicylic acid/prothionamide multidrug-resistant Mycobacterium tuberculosis assessed as inhibition of bacterial growth under 7H9 medium condition after 7 to 14 days by broth microdilution method). Details: time 7-14 day.
Format: functional
Outline: as §1

Row | SMILES | MIC
7 | CCCCCCCCCOCC(=O)NS(=O)(=O)OC[C@H]1O[C@@H](n2cnc3c(N)ncnc32)[C@H](O)[C@@H]1O | 50 µM (≈ 26.5 µg/mL)
8 | [N-]=[N+]=NCCCCCCCCCCCC(=O)NS(=O)(=O)OC[C@H]1O[C@@H](n2cnc3c(N)ncnc32)[C@H](O)[C@@H]1O | 25 µM (≈ 14.2 µg/mL)
9 | NNC(=O)c1ccncc1 [ISONIAZID] | 8 µM (≈ 1.1 µg/mL)

These compounds were tested on Mycobacterium tuberculosis (assay: Antimycobacterial activity against isoniazid/rifampicin/ethambutol/streptomycin/ofloxacin/para-aminosalicylic acid/prothionamide multidrug-resistant Mycobacterium tuberculosis assessed as inhibition of bacterial growth under GAST medium condition after 7 to 14 days by broth microdilution method). Details: time 7-14 day.
Format: functional
Outline: as §1

Row | SMILES | MIC
10 | CCCCCCCCCOCC(=O)NS(=O)(=O)OC[C@H]1O[C@@H](n2cnc3c(N)ncnc32)[C@H](O)[C@@H]1O | 6.25 µM (≈ 3.32 µg/mL)
11 | [N-]=[N+]=NCCCCCCCCCCCC(=O)NS(=O)(=O)OC[C@H]1O[C@@H](n2cnc3c(N)ncnc32)[C@H](O)[C@@H]1O | 625 µM (≈ 356 µg/mL)
12 | NNC(=O)c1ccncc1 [ISONIAZID] | 8 µM (≈ 1.1 µg/mL)

The compounds below were run against T1, Long-chain-fatty-acid--AMP ligase FadD32 (Mycobacterium tuberculosis (strain ATCC 25618 / H37Rv), UniProt O53580) (assay: Inhibition of Mycobacterium tuberculosis H37Rv FAAL32 expressed in Escherichia coli BL21(DE3) cells incubated for 2 hrs in presence of [C14] fatty acid by SDS-PAGE analysis). Details: read-out: Ki(app).
T1 sequence (O53580 whole entry): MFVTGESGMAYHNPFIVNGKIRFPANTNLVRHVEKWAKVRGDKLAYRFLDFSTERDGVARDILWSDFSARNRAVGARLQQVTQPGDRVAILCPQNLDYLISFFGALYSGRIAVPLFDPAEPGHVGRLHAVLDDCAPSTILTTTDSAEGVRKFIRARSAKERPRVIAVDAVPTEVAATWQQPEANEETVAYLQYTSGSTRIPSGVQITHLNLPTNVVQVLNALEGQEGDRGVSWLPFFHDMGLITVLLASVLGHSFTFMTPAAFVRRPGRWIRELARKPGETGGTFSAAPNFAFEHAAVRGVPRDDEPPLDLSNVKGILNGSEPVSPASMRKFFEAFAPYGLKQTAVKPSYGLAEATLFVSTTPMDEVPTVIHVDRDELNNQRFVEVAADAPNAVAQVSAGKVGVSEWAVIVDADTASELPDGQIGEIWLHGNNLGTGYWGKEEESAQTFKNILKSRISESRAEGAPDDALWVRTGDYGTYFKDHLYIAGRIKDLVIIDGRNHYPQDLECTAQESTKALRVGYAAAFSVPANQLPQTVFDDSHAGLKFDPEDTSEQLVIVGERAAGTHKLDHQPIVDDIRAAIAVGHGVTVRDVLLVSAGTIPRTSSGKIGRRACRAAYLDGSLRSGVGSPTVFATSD

Row | SMILES | Ki
13 | CCCCCCCCCCCCOP(=O)(O)OC[C@H]1O[C@@H](n2cnc3c(N)ncnc32)[C@H](O)[C@@H]1O | 110 nM

These compounds were tested on Mycobacterium tuberculosis (assay: Antimycobacterial activity against isoniazid/rifampicin/ethambutol/para-aminosalicylic acid extensively drug-resistant Mycobacterium tuberculosis assessed as inhibition of bacterial growth under GAST medium condition after 7 to 14 days by broth microdilution method). Details: time 7-14 day.
Format: functional
Outline: as §1

Row | SMILES | MIC
14 | CCCCCCCCCOCC(=O)NS(=O)(=O)OC[C@H]1O[C@@H](n2cnc3c(N)ncnc32)[C@H](O)[C@@H]1O | 0.78 µM (≈ 0.414 µg/mL)
15 | [N-]=[N+]=NCCCCCCCCCCCC(=O)NS(=O)(=O)OC[C@H]1O[C@@H](n2cnc3c(N)ncnc32)[C@H](O)[C@@H]1O | 3.13 µM (≈ 1.78 µg/mL)
16 | NNC(=O)c1ccncc1 [ISONIAZID] | 4 µM (≈ 0.549 µg/mL)

The compounds below were run on Mycobacterium tuberculosis (assay: Antimycobacterial activity against isoniazid/rifampicin/ethambutol/pyrazinamide/streptomycin/kanamycin/para-aminosalicylic acid/prothionamide multidrug-resistant Mycobacterium tuberculosis assessed as inhibition of bacterial growth under 7H9 medium condition after 7 to 14 days by broth microdilution method). Details: time 7-14 day.
Format: functional
Outline: as §1

Row | SMILES | MIC
17 | CCCCCCCCCOCC(=O)NS(=O)(=O)OC[C@H]1O[C@@H](n2cnc3c(N)ncnc32)[C@H](O)[C@@H]1O | 12.5 µM (≈ 6.63 µg/mL)
18 | [N-]=[N+]=NCCCCCCCCCCCC(=O)NS(=O)(=O)OC[C@H]1O[C@@H](n2cnc3c(N)ncnc32)[C@H](O)[C@@H]1O | 50 µM (≈ 28.5 µg/mL)
19 | NNC(=O)c1ccncc1 [ISONIAZID] | 2 µM (≈ 0.274 µg/mL)

The compounds below were run on Mycobacterium tuberculosis (assay: Antimycobacterial activity against isoniazid/rifampicin/ethambutol/para-aminosalicylic acid extensively drug-resistant Mycobacterium tuberculosis assessed as inhibition of bacterial growth under 7H9 medium condition after 7 to 14 days by broth microdilution method). Details: time 7-14 day.
Format: functional
Outline: as §1

Row | SMILES | MIC
20 | CCCCCCCCCOCC(=O)NS(=O)(=O)OC[C@H]1O[C@@H](n2cnc3c(N)ncnc32)[C@H](O)[C@@H]1O | 6.25 µM (≈ 3.32 µg/mL)
21 | [N-]=[N+]=NCCCCCCCCCCCC(=O)NS(=O)(=O)OC[C@H]1O[C@@H](n2cnc3c(N)ncnc32)[C@H](O)[C@@H]1O | 12.5 µM (≈ 7.12 µg/mL)
22 | NNC(=O)c1ccncc1 [ISONIAZID] | 2 µM (≈ 0.274 µg/mL)

What follows are compounds tested on Mycobacterium tuberculosis (assay: Antimycobacterial activity against isoniazid/rifampicin/ethambutol/pyrazinamide/streptomycin/kanamycin/para-aminosalicylic acid/prothionamide multidrug-resistant Mycobacterium tuberculosis assessed as inhibition of bacterial growth under GAST medium condition after 7 to 14 days by broth microdilution method). Details: time 7-14 day.
Format: functional
Outline: as §1

Row | SMILES | MIC
23 | CCCCCCCCCOCC(=O)NS(=O)(=O)OC[C@H]1O[C@@H](n2cnc3c(N)ncnc32)[C@H](O)[C@@H]1O | 1.56 µM (≈ 0.828 µg/mL)
24 | [N-]=[N+]=NCCCCCCCCCCCC(=O)NS(=O)(=O)OC[C@H]1O[C@@H](n2cnc3c(N)ncnc32)[C@H](O)[C@@H]1O | 3.13 µM (≈ 1.78 µg/mL)
25 | NNC(=O)c1ccncc1 [ISONIAZID] | > 8 µM

What follows are compounds tested on Mycobacterium tuberculosis (assay: Antimycobacterial activity against isoniazid/rifampicin/ethambutol/kanamycin/ofloxacin multidrug-resistant Mycobacterium tuberculosis assessed as inhibition of bacterial growth under 7H9 medium condition after 7 to 14 days by broth microdilution method). Details: time 7-14 day.
Format: functional
Outline: as §1

Row | SMILES | MIC
26 | CCCCCCCCCOCC(=O)NS(=O)(=O)OC[C@H]1O[C@@H](n2cnc3c(N)ncnc32)[C@H](O)[C@@H]1O | 6.25 µM (≈ 3.32 µg/mL)
27 | [N-]=[N+]=NCCCCCCCCCCCC(=O)NS(=O)(=O)OC[C@H]1O[C@@H](n2cnc3c(N)ncnc32)[C@H](O)[C@@H]1O | 625 µM (≈ 356 µg/mL)
28 | NNC(=O)c1ccncc1 [ISONIAZID] | 2 µM (≈ 0.274 µg/mL)
